From ChEMBL document CHEMBL2311488 (Bioorg Med Chem Lett, 2013)
Converted amounts (≈) assume the structure as drawn.

Experiments:
in vitro = conditions: human, liver microsomes
[1] = target: T1, Neuropeptide Y receptor type 5 (Mus musculus, UniProt O70342); test: Displacement of [125I]PYY from mouse NPY-Y5 receptor
T1 sequence (O70342 whole entry): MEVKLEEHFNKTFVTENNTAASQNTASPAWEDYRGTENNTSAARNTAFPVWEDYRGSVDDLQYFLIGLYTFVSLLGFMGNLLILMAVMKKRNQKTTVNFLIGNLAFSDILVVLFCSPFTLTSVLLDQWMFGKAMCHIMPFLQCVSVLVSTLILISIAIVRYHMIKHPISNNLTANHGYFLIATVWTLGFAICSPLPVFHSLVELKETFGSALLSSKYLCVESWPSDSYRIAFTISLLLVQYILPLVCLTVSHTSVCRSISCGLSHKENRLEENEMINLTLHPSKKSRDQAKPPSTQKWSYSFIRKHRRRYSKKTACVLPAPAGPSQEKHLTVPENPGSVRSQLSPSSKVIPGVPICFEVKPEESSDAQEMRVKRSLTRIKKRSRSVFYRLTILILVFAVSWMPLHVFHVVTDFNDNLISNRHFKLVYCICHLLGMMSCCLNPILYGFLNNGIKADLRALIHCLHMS

Rattus norvegicus = species: Rattus norvegicus; test: in vitro; conditions: liver microsomes
physchem = conditions: pH 6.8
[2] = Drug uptake in mouse CSF at 0.5 mg/kg, iv at 30 mins; type: ADME, organism-based, Cerebrospinal fluid; design: dose 0.5 mg/kg, route intravenous; conditions: read-out: Drug uptake
In short: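 CSF drug concentration was measured 30 min after a 0.5 mg/kg intravenous dose.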

Mus musculus [3] = test: Antiobesity activity in DIO mouse assessed as reduction of [cPP1to7, NPY19 to 23, Ala31, Aib32, Gln42]-induced food intake at 12.5 mg/kg, po administered 1 hr prior to [cPP1to7, NPY19 to 23, Ala31, Aib32, Gln42] induction measured after 2 hrs relative to vehicle-treated control; type: functional; design: scale not given: the % may be the effect or the level left
In short: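 Mice received oral compound at 12.5 mg/kg 1 h before treatment with a Y5-selective agonist peptide. Food intake was then compared with the increase the agonist induces.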

Mus musculus [4] = test: Toxicity in mouse assessed as appearance of abnormal behavior at 6.25 to 25 mg/kg, po bid measured for 21 days; type: organism-based; design: dose 6.25-25 mg/kg, route oral; conditions: in vivo, 504 h
In short: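 Diet-induced obese mice were given compound orally for 21 days and watched for abnormal behavior during dosing.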

Mus musculus [5] = test: Antiobesity activity against DIO mouse assessed as reduction of body weight administered as po bid measured for 21 days; type: functional, organism-based
In short: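 Diet-induced obese mice were dosed orally for 21 days, with body weight gain compared against a control group (n = 7).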

CCS(=O)(=O)c1ccc2[nH]c(Oc3cccc(C(F)(F)F)c3)nc2c1
remaining at 0.5 h (in vitro): > 99.9% | IC50 [1]: 0.0412 µM | remaining at 0.5 h (Rattus norvegicus): 88.4% | solubility kinetic (physchem): > 50 µM

CCS(=O)(=O)c1ccc2nc(OCCc3ccccc3)[nH]c2c1
remaining at 0.5 h (in vitro): 88.1% | IC50 [1]: 0.025 µM | remaining at 0.5 h (Rattus norvegicus): 37.6% | solubility kinetic (physchem): > 50 µM

CCS(=O)(=O)c1ccc2[nH]c(Oc3ccc(-c4ccccc4)nc3)nc2c1
remaining at 0.5 h (in vitro): 98.6% | concentration at 0.5 h [2]: 2.9 ng/mL | IC50 [1]: 0.00292 µM | remaining at 0.5 h (Rattus norvegicus): > 99.9% | Activity (Mus musculus [3]): 50.8% | Activity (Mus musculus [4]): Non-toxic | solubility kinetic (physchem): 39.7 µM (≈ 15.1 µg/mL) | Activity (Mus musculus [5]): Dose-dependent effect

CCS(=O)(=O)c1ccc2[nH]c(Oc3ccc(-c4ccccn4)cc3)nc2c1
IC50 [1]: 0.00407 µM | solubility kinetic (physchem): > 50 µM

CCS(=O)(=O)c1ccc2nc(C(F)(F)c3ccc(-c4ccccc4)cc3)[nH]c2c1
remaining at 0.5 h (in vitro): 0.1% | IC50 [1]: 0.0486 µM | remaining at 0.5 h (Rattus norvegicus): 78.3% | solubility kinetic (physchem): 0.3 µM (≈ 0.124 µg/mL)

CCS(=O)(=O)c1ccc2nc(Oc3ccc(-c4ccccc4)cn3)[nH]c2c1
remaining at 0.5 h (in vitro): 89.2% | IC50 [1]: 0.0964 µM | remaining at 0.5 h (Rattus norvegicus): > 99.9% | solubility kinetic (physchem): 45.2 µM (≈ 17.2 µg/mL)

CCS(=O)(=O)c1ccc2[nH]c(C3(c4ccc(-c5ccccc5)cc4)CC3)nc2c1
remaining at 0.5 h (in vitro): 88.5% | IC50 [1]: 0.608 µM | remaining at 0.5 h (Rattus norvegicus): 81.3% | solubility kinetic (physchem): 0.5 µM (≈ 0.201 µg/mL)

CCS(=O)(=O)c1ccc2[nH]c(C(=O)c3ccc(-c4ccccc4)cc3)nc2c1
remaining at 0.5 h (in vitro): > 99.9% | IC50 [1]: 0.00261 µM | remaining at 0.5 h (Rattus norvegicus): > 99.9% | solubility kinetic (physchem): 0.3 µM (≈ 0.117 µg/mL)

CCS(=O)(=O)c1ccc2nc(OCc3cccc(Cl)c3)[nH]c2c1
remaining at 0.5 h (in vitro): 88.5% | IC50 [1]: 0.0804 µM | remaining at 0.5 h (Rattus norvegicus): 37.9% | solubility kinetic (physchem): 49.9 µM (≈ 17.5 µg/mL)

CCS(=O)(=O)c1ccc2nc(Oc3cccc(OC(F)(F)F)c3)[nH]c2c1
remaining at 0.5 h (in vitro): 97.1% | IC50 [1]: 0.00711 µM | remaining at 0.5 h (Rattus norvegicus): 86.2% | solubility kinetic (physchem): > 50 µM

CCS(=O)(=O)c1ccc2nc(OCC(F)(F)c3ccccc3)[nH]c2c1
remaining at 0.5 h (in vitro): 97.9% | concentration at 0.5 h [2]: 1.7 ng/mL | IC50 [1]: 0.00439 µM | remaining at 0.5 h (Rattus norvegicus): 83.8% | solubility kinetic (physchem): > 50 µM

CCS(=O)(=O)c1ccc2[nH]c(SCc3cccc(Cl)c3)nc2c1
remaining at 0.5 h (in vitro): 63.7% | IC50 [1]: 0.0121 µM | remaining at 0.5 h (Rattus norvegicus): 0.13% | solubility kinetic (physchem): 27.5 µM (≈ 10.1 µg/mL)

CCS(=O)(=O)c1ccc2[nH]c(Oc3ccc(-c4ccccc4)cc3)nc2c1
remaining at 0.5 h (in vitro): > 99.9% | IC50 [1]: 0.00282 µM | remaining at 0.5 h (Rattus norvegicus): > 99.9% | solubility kinetic (physchem): 2.5 µM (≈ 0.946 µg/mL)

CCS(=O)(=O)c1ccc2[nH]c(Oc3ccccc3C(F)(F)F)nc2c1
IC50 [1]: 3.19 µM | solubility kinetic (physchem): > 50 µM

CCS(=O)(=O)c1ccc2nc(Oc3ccc(C(F)(F)F)cc3)[nH]c2c1
remaining at 0.5 h (in vitro): 95.2% | IC50 [1]: 0.0981 µM | remaining at 0.5 h (Rattus norvegicus): 86.9% | solubility kinetic (physchem): > 50 µM

CCS(=O)(=O)c1ccc2nc(Cc3ccc(-c4ccccc4)cc3)[nH]c2c1
remaining at 0.5 h (in vitro): 87.6% | IC50 [1]: 0.112 µM | remaining at 0.5 h (Rattus norvegicus): 74.3% | solubility kinetic (physchem): 3 µM (≈ 1.13 µg/mL)

CCS(=O)(=O)c1ccc2[nH]c(Oc3cccc(-c4ccccc4)c3)nc2c1
remaining at 0.5 h (in vitro): 29.1% | IC50 [1]: 0.00955 µM | remaining at 0.5 h (Rattus norvegicus): 77.3% | solubility kinetic (physchem): 4.2 µM (≈ 1.59 µg/mL)

CCS(=O)(=O)c1ccc2[nH]c(Oc3ccc(OC(F)(F)F)cc3)nc2c1
remaining at 0.5 h (in vitro): 92.8% | IC50 [1]: 0.0224 µM | remaining at 0.5 h (Rattus norvegicus): 91.6% | solubility kinetic (physchem): > 50 µM

CCS(=O)(=O)c1ccc2[nH]c(O[C@H]3CC[C@H](c4ccccc4)CC3)nc2c1
remaining at 0.5 h (in vitro): > 99.9% | IC50 [1]: 0.00375 µM | remaining at 0.5 h (Rattus norvegicus): 93.8% | solubility kinetic (physchem): 6.1 µM (≈ 2.35 µg/mL)
